# NRP1-CendR mod: modulators of CendR peptide binding to human neuropilin-1; O14786; FAM-RPARPAR peptide binding to NRP-1, fluorescence polarization; inhibition, % at 25 µM; 360,000 tested, 0.85% active;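 active means inhibition or corrected inhibition above about 18%, plus a signal ratio from 0.5 to 1.5, limit read from the data, passing the limit was not always enough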
# FAS TE block: FAS thioesterase (human) inhibition. P49327. recombinant FAS-TE, OMFH fluorogenic substrate, fluorescence endpoint. inhibition, % at 15 µM. 360,000 tested, 0.67% active. AID 602261;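 active means compounds whose normalised, plate-corrected inhibition of enzyme fluorescence in the single-dose primary screen is 50% or more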;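 further: 0% = DMSO with enzyme and 100% = substrate without enzyme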
# ADAM10 inh: inhibitors of human ADAM10. O14672. recombinant ADAM10, EDANS/DABCYL FRET peptide cleavage, 3 h. inhibition, % at 7 µM. 370,000 tested, 0.62% active;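 active means inhibition above a per-campaign cutoff equal to the mean of compounds falling between control-based bounds plus 3 SD, cut at about 20% in these data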;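 further: 0% = DMSO wells while the 100% control is not disclosed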
# CaV13 ICDI inh: Primary screen for inhibitors of IQ motif and Ca2+-dependent inactivation inhibitor domain binding in CACNA1D, Förster resonance energy transfer in living cells, …; HEK cells, CFP/YFP FRET ICDI-IQ, plate reader, 10 min; percent FRET-ratio fall versus neutral wells; inhibition, % at 12.3 µM; 340,000 tested, 0.098% active;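 active means mean replicate inhibition of at least 30% and at least 1% of replicates passing that level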;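 further: 0% = median of the neutral control wells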
# ADAM17 inh: ADAM17 inhibition, QFRET primary screen; recombinant ADAM17, EDANS/DABCYL FRET peptide cleavage; inhibition, % at 6.95 µM; 370,000 tested, 0.83% active; AID 720648;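 active means inhibition above the mean of compounds lying between control limits plus 3 SD, set per campaign, cut at about 8.5% in these data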;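 further: 0% = DMSO-only wells as the low control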
# Arrestin-AP2 inh: inhibitors of human beta-arrestin and AP2 interaction; FITC-arrestin peptide / GST-AP2 beads, flow cytometry; AP2 beta2 appendage carries R879A mutation; inhibition, % at 10 µM; 340,000 tested, 0.31% active; AID 504490;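 active means inhibition above a set limit, near 3 SD of compounds lacking own fluorescence, cut at about 54% in these data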;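 further: plate controls were DMSO wells for no effect and 5 µM unlabelled arrestin peptide for full effect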
#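 System: GST-tagged AP2 beta2-adaptin appendage (R879A) on 4 µm glutathione beads / Reagent: FITC-arrestin peptide, 50 nM / Detection: HyperCyt-sampled flow cytometry, FL1 channel, ex 488/em 535 nm / Timing: 12 min plus 1 h, RT / Buffer or medium: PBS plus Tween 20 (0.05%) and BSA (0.1%)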
# Arr AP2 CP1: human beta-arrestin and AP2 interaction inhibition, cherry pick; GST-AP2 beads, FITC arrestin peptide binding, flow cytometry; GST-fused beta2-adaptin appendage, R879A mutant; AID 504908; shares compounds with Arrestin-AP2 inh; 1,300 tested, 2% active; inhibition, % at 10 µM;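 active means inhibition above a set limit, roughly 3 SD of non-fluorescent compound noise, cut at about 38% in these data; inactive means inhibition at or below that limit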;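 further: loss of bead fluorescence from 50 nM FITC arrestin peptide bound to appendage; 0% = negative control wells and 100% = excess unlabelled arrestin peptide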
# GST-FITC bead: counter-screen for beta-arrestin AP2 inhibitors: GST-GSH bead binding. shares compounds with Arrestin-AP2 inh. GST-fluorescein binding to GSH beads, fluorescence. inhibition, % at 10 µM. 1,300 tested, 2% active. AID 588338;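 active means inhibition above 50%, about 3 SD of the inhibition seen with non-fluorescent compounds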;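 further: fluorescein maleimide labelled GST captured on 4 micron glutathione beads; higher means more loss of bead fluorescence from quenching or blocked binding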
# An asterisk follows results filed as active; · = no result given. Hits are enriched below; roughly 2.9% of the tested compounds scored in any of these assays.
SMILES,NRP1-CendR mod,FAS TE block,ADAM10 inh,CaV13 ICDI inh,ADAM17 inh,Arrestin-AP2 inh,Arr AP2 CP1,GST-FITC bead
COC(=O)C[C@@H]1CC[C@H]2[C@@H](COc3ccc(NC(=O)Nc4ccccc4)cc3C(=O)N2C)O1,·,·,0,·,0,·,·,·
CCC(CC)C(=O)Nc1cc([N+](=O)[O-])ccc1Cl,16,17,-3,-4,2,-1,·,·
COc1ccccc1N(C)S(=O)(=O)c1ccc(Cl)c(C(=O)NCC2(N(C)C)CCCCC2)c1,8,-9,-1,-5,-1,-2,6,2
O=C(NC1CCCCC1)N(Cc1cc2cc3c(cc2[nH]c1=O)OCCO3)CC1CCCO1 (stereo not given),-5,2,-451,-3,-108,-2,-9,-1
c1ccc(CCNCC2COc3ccccc3O2)cc1 (stereo not given),1,-3,-1,-19,-3,55*,-11,0
COC(=O)C1CN(Cc2cn(Cc3ccc(OC)cc3)nn2)CCS(=O)(=O)N1Cc1ccc(C)cc1 (stereo not given),·,·,-4,·,-3,·,·,·
CCCc1cc(-c2n[nH]c(C)c2-c2ccc(C(=O)OCC)o2)c(O)cc1O,-4,-16,-13,-9,0,-5,·,·
CCn1c(=O)n(CC)c2cc(N3CCCC3)c(NC(=O)c3cc(Br)ccc3OC)cc21,·,·,10,-2,-1,·,4,1
O=C(NCc1ccco1)c1cc(S(=O)(=O)N2CCCC2)ccc1Cl,6,-6,5,·,5,54*,1,-15
Cc1ccc(CN2C(=O)CCC2C(=O)NCCCN2CCC(C)CC2)cc1 (stereo not given),3,-9,-2,·,-4,-3,-2,10
CCCCN1C(=O)C(CC(=O)NCCN2CCOCC2)CC(C(=O)N(C(C)C)C(C)C)=C1C (stereo not given),10,-3,-3,-5,-3,·,·,·
CN(C)c1oc(COc2ccc(F)cc2)nc1C#N,4,-1,2,-17,4,55*,0,4
Cc1ccc(C)c(N2CCN(c3ccncc3N)CC2)c1,3,-13,-2,-3,1,55*,-3,-7
CCC(CC)c1nnc(NC(=O)C23CC4CC(CC(NC(C)=O)(C4)C2)C3)s1,15,-2,0,·,1,-9,·,·
COc1cc(C(=O)OCC(=O)Nc2nnc(-c3ccccc3)o2)cc(OC)c1OC,6,-3,7,-6,1,55*,-6,-8
COc1cc2c(cc1NC(=O)CN(C)Cc1ccc(OC)c(OC)c1)oc1ccccc12,-2,45,-9,-3,1,18,0,-10
CN1[C@@H](Cc2ccccc2)COc2cccc(F)c2S1(=O)=O,·,·,2,·,-1,·,·,·
O=C(Oc1ccc(Br)cc1C(=S)N1CCCC1)c1ccccc1Cl,-6,21,10,-1,1,5,·,·
CC(C)Sc1ncc(S(=O)(=O)c2ccccc2)c(=O)[nH]1,6,-6,-2,-5,0,57*,9,4
CN(Cc1ccccc1)C(=O)OCc1cn(Cc2ccc(F)cc2)nn1,·,·,3,·,1,·,·,·
COc1ccc(-c2nnc(SCc3ccccc3)n2N)cc1,-1,-8,3,-5,0,27,·,·
Cc1cccc(N/N=C(\C(N)=O)C2=NC(C)(C)Cc3ccccc32)c1,-2,22,9,-3,6,55*,19,0
CCc1nc2ccc(C(=O)Nc3ccc(OC)c(OC)c3)cn2c1N(CC)CCOC,2,-5,5,-5,-2,·,·,·
